Reference: ChEMBL document CHEMBL3352704, “Microwave-assisted synthesis of 3,5-disubstituted isoxazoles and evaluation of their anti-ageing activity” (2014)
The source made the active and inactive calls. The calls are words filed in the database; no cut-off is given here.

Legend:
HLF1 [1] = assay: Inhibition of H2O2-induced oxidative stress in human HLF1 cells assessed as cell viability at 5 uM pretreated for 24 hrs followed by addition of 300 uM H2O2 for 2.5 hrs; assay type: functional, cell-based
Procedure, shortened: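 HFL-1 embryonic lung fibroblasts in DMEM/10% FBS, fed about 16 h before assay; 10⁴ cells seeded, 24 h later given compound in DMSO or DMSO alone for 24 h. Then 300 μM H2O2 for 2.5 h with compound still present, PBS wash, 5-day recovery in complete medium. Cells counted in triplicate with a Coulter counter; at least two experiments.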

Caenorhabditis elegans [2] = assay: Antiaging activity in Caenorhabditis elegans Bristol isolate N2 assessed as lifespan; assay type: functional, organism-based
Procedure, shortened: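 C. elegans N2 hermaphrodites, egg-lay synchronized, moved at L4 (80-120 per condition) onto UV-killed OP50/NGM plates carrying compound in DMSO diluted in M9, or DMSO alone; 20 °C, new plates every 2 days, exposure lifelong. Day 1 adult = t0. Scored daily for touch-provoked movement and pharyngeal pumping until death. Kaplan–Meier curves, log-rank test; repeated at least twice.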

HLF1 [3] = assay: Inhibition of H2O2-induced oxidative stress in human HLF1 cells assessed as increase in cell viability at 2 to 5 uM pretreated for 24 hrs followed by addition of 300 uM H2O2 for 2.5 hrs; assay type: functional, cell-based
Caenorhabditis elegans [4] = assay: Antiaging activity in Caenorhabditis elegans Bristol isolate N2 assessed as increase in lifespan at 1 uM (reference value: 15 +/- 0.85%); assay type: functional
Caenorhabditis elegans [5] = assay: Antiaging activity in Caenorhabditis elegans Bristol isolate N2 assessed as increase in lifespan at 10 uM (reference value: 15 +/- 0.85%); assay type: functional
Caenorhabditis elegans [6] = assay: Antiaging activity in Caenorhabditis elegans Bristol isolate N2 assessed as increase in lifespan at 20 uM (reference value: 15 +/- 0.85%); assay type: functional
Caenorhabditis elegans [7] = assay: Antiaging activity in Caenorhabditis elegans Bristol isolate N2 assessed as lifespan at 10 uM; assay type: functional, organism-based

Compound	inhibition (HLF1 [1])	Activity (Caenorhabditis elegans [2])	other results
Cc1c(C)c2c(c(C)c1O)C=CC(C)(COCc1cc(-c3ccc(F)cc3)no1)O2 (stereo unspecified)	inactive	inactive	
OCc1cc(-c2ccc(O)cc2)no1	inactive	inactive	
Oc1ccc(-c2cc(-c3ccccc3)on2)cc1	inactive	inactive	
CCCc1cc(-c2ccc(O)cc2)no1	inactive	inactive	
Cc1c(C)c2c(c(C)c1O)C=CC(C)(COCc1cc(-c3ccc(O)cc3)no1)O2 (stereo unspecified)			Activity (HLF1 [3]): Active; ILS at 1 µM (Caenorhabditis elegans [4]): 18%; ILS at 10 µM (Caenorhabditis elegans [5]): 18%; ILS at 20 µM (Caenorhabditis elegans [6]): 20%
COc1c(C)c(C)c2c(c1C)CCC(C)(COCc1cc(-c3ccc(O)cc3)no1)O2 (stereo unspecified)	inactive	inactive	
O=c1c(O)c(-c2ccc(O)c(O)c2)oc2cc(O)cc(O)c12			Activity (HLF1 [3]): Active; Activity (Caenorhabditis elegans [7]): inactive
